Source: ChEMBL document CHEMBL1123541, “Preparation and antitumor activity of 7-substituted 1,2-aziridinomitosenes” (J Med Chem, 1986)

Legend:
Mus musculus [1] = experiment: Average weight change of BDF1 female mice at a dose of 1.6 mg/kg per injection; assay type: functional
Outline: (§1)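 BDF1 female mice implanted ip with 10^6 ascites leukemia cells, then given the aziridinomitosene on day 1 only, six mice per dose. Average weight change is the weight difference between the treated and control groups.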

Mus musculus [2] = experiment: Average weight change of BDF1 female mice at a dose of 51.2 mg/kg per injection; assay type: functional; outline: as §1
Mus musculus [3] = experiment: Average weight change of BDF1 female mice at a dose of 25.6 mg/kg per injection; assay type: functional; outline: as §1
P388 [4] = experiment: Compound was tested for antitumor activity against P388 Murine leukemia in BDF1 female mice at a dose of 12.8 mg/kg per injection; assay type: functional, Mus musculus; parameters: unit not given here
Outline: (§2)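 P388 ascites cells (10^6) implanted ip into BDF1 female mice. Aziridinomitosene given on day 1 only, six mice per dose; ten saline-treated mice on day 1 only as controls. Read-out is median survival time in days, %T/C = MST treated/MST control × 100, with 125 taken as significant. Mitomycin C run as a positive control at its optimal dose.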

P388 [5] = experiment: Compound was tested for antitumor activity against P388 Murine leukemia in BDF1 female mice at a dose of 0.4 mg/kg per injection; assay type: functional, Mus musculus; outline: as §2
Mus musculus [6] = experiment: Average weight change of BDF1 female mice at a dose of 12.8 mg/kg per injection; assay type: functional; outline: as §1
[7] = Partition coefficient (logP); assay type: physicochemical; settings: octanol/water
P388 [8] = experiment: Compound was tested for antitumor activity against P388 Murine leukemia in BDF1 female mice at a dose of 3.2 mg/kg per injection (MST treated / MST control x 100); assay type: functional, Mus musculus; outline: as §2
P388 [9] = experiment: Minimum effective dose determined against P-388 Murine leukemia in BDF1 female mice.; assay type: functional; settings: Mus musculus, read-out: MED
P388 [10] = experiment: Compound was tested for antitumor activity against P388 Murine leukemia in BDF1 female mice at a dose of 0.2 mg/kg per injection; assay type: functional, Mus musculus; outline: as §2
P388 [11] = experiment: Compound was tested for antitumor activity against P388 Murine leukemia in BDF1 female mice at a dose of 1.6 mg/kg per injection; assay type: functional, Mus musculus; outline: as §2
Mus musculus [12] = experiment: Average weight change of BDF1 female mice at a dose of 6.4 mg/kg per injection; assay type: functional; outline: as §1
Mus musculus [13] = experiment: Average weight change of BDF1 female mice at a dose of 3.2 mg/kg per injection; assay type: functional; outline: as §1
P388 [14] = experiment: Compound was tested for antitumor activity against P388 Murine leukemia in BDF1 female mice at a dose of 6.4 mg/kg per injection; assay type: functional, Mus musculus; outline: as §2
P388 [15] = experiment: Compound was tested for antitumor activity against P388 Murine leukemia in BDF1 female mice at a dose of 0.8 mg/kg per injection; assay type: functional, Mus musculus; outline: as §2
P388 [16] = experiment: Compound was tested for antitumor activity against P388 Murine leukemia in BDF1 female mice at a dose of 8 mg/kg per injection; assay type: functional, Mus musculus; outline: as §2
Mus musculus [17] = experiment: Average weight change of BDF1 female mice at a dose of 16 mg/kg per injection; assay type: functional; outline: as §1
P388 [18] = experiment: Compound was tested for antitumor activity against P388 Murine leukemia in BDF1 female mice at a dose of 16 mg/kg per injection; assay type: functional, Mus musculus; outline: as §2
P388 [19] = experiment: Compound was tested for antitumor activity against P388 Murine leukemia in BDF1 female mice at a dose of 4 mg/kg per injection; assay type: functional, Mus musculus; outline: as §2
Mus musculus [20] = experiment: Average weight change of BDF1 female mice at a dose of 8 mg/kg per injection; assay type: functional; outline: as §1
Mus musculus [21] = experiment: Average weight change of BDF1 female mice at a dose of 4 mg/kg per injection; assay type: functional; outline: as §1
Mus musculus [22] = experiment: Average weight change of BDF1 female mice at a dose of 32 mg/kg per injection; assay type: functional; outline: as §1
Mus musculus [23] = experiment: Average weight change of BDF1 female mice at a dose of 64 mg/kg per injection; assay type: functional; outline: as §1
P388 [24] = experiment: Compound was tested for antitumor activity against P388 Murine leukemia in BDF1 female mice at a dose of 3.2 mg/kg per injection given as MST treated / MST control x 100; assay type: functional, Mus musculus; outline: as §2
P388 [25] = experiment: Compound was tested for antitumor activity against P388 Murine leukemia in BDF1 female mice at a dose of 32 mg/kg per injection; assay type: functional, Mus musculus; outline: as §2
P388 [26] = experiment: Compound was tested for antitumor activity against P388 Murine leukemia in BDF1 female mice at a dose of 64 mg/kg per injection; assay type: functional, Mus musculus; outline: as §2

CC1=C(N2CC2C)C(=O)c2c(COC(N)=O)c3n(c2C1=O)CC1C3N1C (stereo not drawn)
Weight change (Mus musculus [1]): 0 g | Weight change (Mus musculus [2]): -1.3 g | Weight change (Mus musculus [3]): -1 g | MST (P388 [4]): 238 | MST (P388 [5]): 138 days | Weight change (Mus musculus [6]): -0.5 g | logP [7]: 1.23 | T/C (P388 [8]): 163% | minimal effective dose (P388 [9]): 0.2 mg/kg | T/C (P388 [10]): 125% | MST (P388 [11]): 156 days | Weight change (Mus musculus [12]): -0.4 g | Weight change (Mus musculus [13]): 0 g | MST (P388 [14]): 194 %T/C | MST (P388 [15]): 125 days

CC1=C(NCc2ccco2)C(=O)c2c(COC(N)=O)c3n(c2C1=O)CC1NC31 (stereo not drawn)
MST (P388 [16]): 144 days | Weight change (Mus musculus [17]): -1.7 g | MST (P388 [18]): 156 days | MST (P388 [19]): 122 days | logP [7]: 1.33 | minimal effective dose (P388 [9]): 8 mg/kg | Weight change (Mus musculus [20]): 0.1 g | Weight change (Mus musculus [21]): -0.7 g | Weight change (Mus musculus [22]): -1.2 g | Weight change (Mus musculus [23]): -1.8 g | T/C (P388 [24]): 228% | MST (P388 [25]): 189 days | MST (P388 [26]): 183 days
